Tests used:
[1] = Antioxidant activity assessed as ABTS radical scavenging activity after 6 mins; assay type: functional
Summary of the method: (§1)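 ABTS radical cation made from 7 mM ABTS in deionized water plus potassium persulphate (2.45 mM), kept dark at room temperature 12–16 h, then diluted with ethanol to A734 0.700 ± 0.020. 1 ml of this added to 10 µl compound; absorbance at 734 nm read at 30 °C at 1–6 min after mixing. Triplicate determinations.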

Mus musculus [2] = organism: Mus musculus; assay: Antioxidant activity in Swiss albino mouse assessed as reduced glutathione level measured per mg of tissue after 7 days; assay type: functional
Summary of the method: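 Male Swiss albino mice (24 ± 2 g) given compound orally in 0.1 ml double-distilled water daily for 7 days; controls got water. Perfused liver homogenized 10% w/v in tris-KCl pH 7.4, precipitated with 25% TCA, centrifuged. 0.1 ml supernatant mixed with 2 ml 0.6 mM DTNB and 0.9 ml […] pH 8.0; absorbance at 412 nm for GSH.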

[3] = Antioxidant activity assessed as ABTS radical scavenging activity after 2 mins; assay type: functional; summary of the method: as §1
Mus musculus [4] = organism: Mus musculus; assay: Antioxidant activity in Swiss albino mouse assessed as lipid peroxidation level measured per mg of tissue after 7 days; assay type: functional, organism-based
Summary of the method: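 Male random-bred Swiss albino mice (24 ± 2 g) dosed orally once daily for 7 days with compound in 0.1 ml double-distilled water; controls water only. Liver perfused with cold 0.9% NaCl, homogenized 10% w/v in tris-KCl pH 7.4. TBARS: sample with tris-KCl, 30% TCA, 52 mM TBA, 25 min at 80 °C, centrifuged; supernatant read at 531.8 nm, expressed as malondialdehyde per mg protein.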

[5] = Antioxidant activity assessed as ABTS radical scavenging activity after 1 min; assay type: functional; summary of the method: as §1
[6] = tested on: Radical scavenging activity; assay: Antioxidant activity assessed as DPPH radical scavenging activity at 1 mg/ml; assay type: functional
Summary of the method: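 Compound stock 1 mg/ml in methanol; 50 µl added to 5 ml 0.004% methanolic DPPH. Incubated 30 min in dark at room temperature, absorbance at 517 nm against blank. Percent inhibition calculated by formula; triplicate.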

[7] = Antioxidant activity assessed as ABTS radical scavenging activity after 4 mins; assay type: functional; summary of the method: as §1

Structure (SMILES): COc1cccc2c1Nc1c(c(=O)[nH]c3c(OC)cccc13)S2
- deltaA [1]: 0.052
- Activity (Mus musculus [2]): 4.8 nmol
- deltaA [3]: 0.052
- Activity (Mus musculus [4]): 6.81 nmol
- deltaA [5]: 0.055
- inhibition [6]: 54.3%
- deltaA [7]: 0.052

Structure (SMILES): Cc1ccc2[nH]c(=O)c3c(c2c1)Nc1c(C)cccc1S3
- deltaA [1]: 0.52
- Activity (Mus musculus [2]): 4.5 nmol
- deltaA [3]: 0.52
- Activity (Mus musculus [4]): 6.69 nmol
- deltaA [5]: 0.56
- inhibition [6]: 8.33%
- deltaA [7]: 0.52

Structure (SMILES): Cc1cccc2c1Nc1c(c(=O)[nH]c3c(C)cccc13)S2
- deltaA [1]: 0.61
- Activity (Mus musculus [2]): 4.51 nmol
- deltaA [3]: 0.61
- Activity (Mus musculus [4]): 6.72 nmol
- deltaA [5]: 0.62
- inhibition [6]: 2.71%
- deltaA [7]: 0.61

Structure (SMILES): Cc1ccc2[nH]c(=O)c3c(c2c1)Nc1ccc(Br)cc1S3
- deltaA [1]: 0.406
- Activity (Mus musculus [2]): 5 nmol
- deltaA [3]: 0.406
- Activity (Mus musculus [4]): 6.42 nmol
- deltaA [5]: 0.412
- inhibition [6]: 13.7%
- deltaA [7]: 0.406

Structure (SMILES): COc1cccc2c3c(c(=O)[nH]c12)Sc1cc(Br)ccc1N3
- deltaA [1]: 0.095
- Activity (Mus musculus [2]): 5.01 nmol
- deltaA [3]: 0.098
- Activity (Mus musculus [4]): 6.51 nmol
- deltaA [5]: 0.141
- inhibition [6]: 53.8%
- deltaA [7]: 0.098

Structure (SMILES): Cc1ccc2[nH]c(=O)c3c(c2c1)Nc1c(cccc1C(F)(F)F)S3
- deltaA [1]: 0.318
- Activity (Mus musculus [2]): 4.9 nmol
- deltaA [3]: 0.318
- Activity (Mus musculus [4]): 6.53 nmol
- deltaA [5]: 0.328
- inhibition [6]: 22.4%
- deltaA [7]: 0.318

Source: ChEMBL document CHEMBL1250484, “Synthesis and antioxidant activity of quinolinobenzothiazinones” (2010)
